Data as given in ChEMBL document CHEMBL1159358, “Cytotoxic prenylflavanones from Taiwanese propolis” (J Nat Prod, 2003).
In brackets after ≈: the same amount, converted by molar mass. Activity calls are given as the source filed them. The rule behind the calls is not given here.

Columns and labels:
[1] = system: Radical scavenging activity; test: Antioxidant activity against DPPH radical scavenging activity at 6.25 ug/ml; type: functional
Outline: (§1)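 Scavenging of DPPH radical: sample in methanol (3.125, 6.25, 12.5, 25.0 µg/mL final) mixed 1:1 with 0.15 mM DPPH in methanol; absorbance change at 517 nm followed for 1 min. Percent scavenged = 100 × (A0 − Ai)/A0, A0 being initial DPPH absorbance.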

[2] = system: Radical scavenging activity; test: Antioxidant activity against DPPH radical scavenging activity at 25 ug/ml; type: functional; outline: as §1
[3] = system: Radical scavenging activity; test: Antioxidant activity against DPPH radical scavenging activity at 3.125 ug/ml; type: functional; outline: as §1
[4] = system: Radical scavenging activity; test: Antioxidant activity against DPPH radical scavenging activity at 12.5 ug/ml; type: functional; outline: as §1
[5] = system: HL-60; test: Cytotoxicity against human HL60 cells at >15 ug/ml after 24 hrs by trypan blue exclusion assay; type: functional, cell-based
Outline: (§2)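 HL-60 cells grown in RPMI 1640 with 10% FBS and 1% penicillin/streptomycin, 37 °C, 5% CO2. Seeded at 1 × 10^5 cells/well and exposed to various compound concentrations for 24 h. Cells counted; viability by trypan blue exclusion.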

[6] = system: Melanoma cell; test: Induction of apoptosis in human Melanoma cells assessed as accumulation at subG1 at 15 uM after 24 hrs by flow cytometry analysis; type: functional; conditions: in the assay text read “15 ug/mL” for “15 uM”
Outline: (§3)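 Melanoma cells (1 × 10^6 per 60 mm dish) preincubated 12 h, then exposed to 15 µg/mL compound or DMSO for 0, 3, 6, 12 or 24 h. Cells fixed in ice-cold ethanol at −20 °C overnight, treated with Triton X-100/RNase A 30 min at 37 °C, stained with propidium iodide. Sub-G1 (lower DNA content) fraction measured by flow cytometry.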

[7] = system: HL-60 (Homo sapiens); test: Induction of apoptosis in human HL-60 cells assessed as DNA fragmentation at 5 ug/ml after 24 hrs by agarose gel electrophoresis
[8] = system: C6; test: Cytotoxicity against rat C6 cells at >15 ug/m after 24 hrs by trypan blue exclusion assay; type: functional, cell-based
Outline: (§4)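 Human melanoma and C6 glioma cells grown in DMEM with 10% FBS and 1% penicillin/streptomycin, 37 °C, 5% CO2. Seeded at 1 × 10^5 cells/well and exposed to various compound concentrations for 24 h. Cells counted; viability by trypan blue exclusion.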

[9] = system: Melanoma cell; test: Induction of apoptosis in human Melanoma cells assessed as accumulation at subG1 at 15 ug/mL after 3 hrs by flow cytometry analysis
[10] = system: Melanoma cell; test: Cytotoxicity against human Melanoma cells after 24 hrs by trypan blue exclusion assay; type: functional, cell-based; outline: as §4
[11] = system: C6; test: Cytotoxicity against rat C6 cells after 24 hrs by trypan blue exclusion assay; type: functional, cell-based; conditions: C6, 24 h; outline: as §4
[12] = system: Melanoma cell; test: Induction of apoptosis in human Melanoma cells assessed as accumulation at subG1 at 15 uM after 12 hrs by flow cytometry analysis; type: functional; conditions: in the assay text read “15 ug/mL” for “15 uM”; outline: as §3
[13] = system: Melanoma cell; test: Induction of apoptosis in human Melanoma cells assessed as accumulation at subG1 at 15 ug/mL after 6 hrs by flow cytometry analysis
[14] = system: Radical scavenging activity; test: Antioxidant activity against DPPH radical scavenging activity; type: functional; outline: as §1
[15] = system: HL-60; test: Cytotoxicity against human HL60 cells after 24 hrs by trypan blue exclusion assay; type: functional, cell-based; conditions: HL-60, 24 h; outline: as §2

IC50 [14] | SMILES | Activity [1] | Activity [2] | Activity [3] | Activity [4] | Activity [5] | Activity [6] | Activity [7] | Activity [8] | Activity [9] | IC50 [10] | IC50 [11] | Activity [12] | Activity [13] | IC50 [15]
– | O=C(/C=C/c1ccc(O)c(O)c1)OCCc1ccccc1 | 85.5% | 99.8% | 39.1% | 98.5% | – | – | – | – | – | – | – | – | – | –
5 µg/mL (≈ 11.3 µM) | C/C(=C/Cc1c([C@@H]2CC(=O)c3c(O)cc(O)cc3O2)ccc(O)c1O)CCCC(C)(C)O [PROPOLIN A] | 72.2% | 99.5% | 36% | 92.1% | Active | 40.95% | Active | Active | 15.01% | 6 µg/mL (≈ 13.6 µM) | 3.5 µg/mL (≈ 7.91 µM) | 23.93% | 15.22% | 7.5 µg/mL (≈ 16.9 µM)
9 µg/mL (≈ 20.3 µM) | C/C(=C\Cc1cc([C@@H]2CC(=O)c3c(O)cc(O)cc3O2)cc(O)c1O)CCCC(C)(C)O [PROPOLIN B] | 36.7% | 94.7% | 18.3% | 85.7% | – | – | – | – | – | 7.5 µg/mL (≈ 16.9 µM) | 4 µg/mL (≈ 9.04 µM) | – | – | 7.5 µg/mL (≈ 16.9 µM)
